Measured values taken from ChEMBL document CHEMBL3112550, “Specific features of HIV-1 integrase inhibition by bisphosphonate derivatives” (Eur J Med Chem, 2014).
The source made the active and inactive calls. No cut-off for these calls is given here.

What was measured:
[1] = molecular target: Human immunodeficiency virus type 1 integrase (Human immunodeficiency virus 1) (UniProt Q7ZJM1); test: (§1) Inhibition of HIV-1 integrase expressed in Escherichia coli using [32P]-labeled U5B/U5A DNA as substrate assessed as inhibition of 3'-processing reaction after 2 hrs by PAGE analysis in presence of Mg2+
Summary of the method: (§2)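 3'-Processing: 32P-labeled U5B/U5A (3 nM) with IN (100 nM) in buffer A (20 mM HEPES pH 7.2, 7.5 mM MgCl2 or MnCl2, 1 mM DTT), increasing inhibitor, 37°C, 2 h; stopped with EDTA solution, phenol–chloroform extracted, ethanol precipitated, resolved on denaturing 20% PAGE, phosphorimager-quantified.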

[2] = molecular target: Human immunodeficiency virus type 1 integrase (Human immunodeficiency virus 1) (UniProt Q7ZJM1); test: Inhibition of HIV-1 integrase expressed in Escherichia coli using [32P]-labeled U5B/U5A DNA as substrate assessed as inhibition of 3'-processing reaction up to 500 uM after 2 hrs by PAGE analysis in presence of Mg2+
Summary of the method: (§3)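 3'-processing: 32P-labelled U5B/U5A duplex mimicking the HIV-1 U5 LTR end (3 nM) incubated with integrase (100 nM) in 20 mM HEPES pH 7.2, 7.5 mM MgCl2, 1 mM DTT, with increasing inhibitor concentrations, 37°C, 2 h. Stopped with EDTA, phenol-chloroform extracted, ethanol precipitated. Products resolved on denaturing 20% PAGE, phosphorimaged, reaction efficiency quantified.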

[3] = molecular target: T1, Human immunodeficiency virus type 1 integrase (Human immunodeficiency virus 1, UniProt Q7ZJM1); test: Inhibition of HIV-1 integrase expressed in Escherichia coli using [32P]-labeled U5B-2/U5A DNA as substrate assessed as inhibition of strand transfer reaction after 2 hrs by PAGE analysis in presence of Mg2+
Summary of the method: (§4)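 Strand transfer: 32P-labeled U5B-2/U5A duplex (10 nM) with IN (100 nM) in buffer A (20 mM HEPES pH 7.2, 7.5 mM MgCl2 or MnCl2, 1 mM DTT), increasing inhibitor, 37°C, 2 h. EDTA-containing stop solution, phenol–chloroform extraction, ethanol precipitation, denaturing 20% PAGE, phosphorimager quantification of reaction efficiency.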

[4] = molecular target: T1, Human immunodeficiency virus type 1 integrase; test: Inhibition of HIV-1 integrase expressed in Escherichia coli using [32P]-labeled U5B/U5A DNA as substrate assessed as inhibition of 3'-processing reaction after 2 hrs by PAGE analysis in presence of Mn2+; summary of the method: as §2
[5] = molecular target: T1, Human immunodeficiency virus type 1 integrase; test: Displacement of [32P]-labeled U5B/U5A DNA from HIV-1 integrase expressed in Escherichia coli in presence of Mg2+
Summary of the method: (§5)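 DRaCALA binding: 32P-labeled U5B/U5A (3 nM) with IN in buffer A (20 mM HEPES pH 7.2, 7.5 mM MgCl2 or MnCl2, 1 mM DTT), compound 0–500 μM, 25°C for 20 min; mixture spotted on nitrocellulose membrane, bound DNA quantified by phosphorimaging.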

[6] = molecular target: T1, Human immunodeficiency virus type 1 integrase; test: Displacement of [32P]-labeled U5B/U5A DNA from HIV-1 integrase expressed in Escherichia coli in presence of Mn2+; summary of the method: as §5
[7] = molecular target: T1, Human immunodeficiency virus type 1 integrase; test: as §1; summary of the method: as §2
[8] = molecular target: T1, Human immunodeficiency virus type 1 integrase; test: Inhibition of HIV-1 integrase expressed in Escherichia coli using [32P]-labeled U5B-2/U5A DNA as substrate assessed as inhibition of strand transfer reaction after 2 hrs by PAGE analysis in presence of Mn2+; summary of the method: as §4
[9] = molecular target: Human immunodeficiency virus type 1 integrase (Human immunodeficiency virus 1) (UniProt Q7ZJM1); test: Inhibition of HIV-1 integrase expressed in Escherichia coli using [32P]-labeled U5B/U5A DNA as substrate assessed as inhibition of 3'-processing reaction up to 250 uM after 2 hrs by PAGE analysis in presence of Mg2+; summary of the method: as §2
[10] = molecular target: Human immunodeficiency virus type 1 integrase (Human immunodeficiency virus 1, UniProt Q7ZJM1, G140S); test: Inhibition of HIV-1 integrase G140S mutant expressed in Escherichia coli using [32P]-labeled U5B/U5A DNA as substrate assessed as inhibition of 3'-processing reaction after 2 hrs by PAGE analysis in presence of Mg2+; summary of the method: as §3
[11] = molecular target: Human immunodeficiency virus type 1 integrase (Human immunodeficiency virus 1, UniProt Q7ZJM1, N155H); test: Inhibition of HIV-1 integrase N155H mutant expressed in Escherichia coli using [32P]-labeled U5B/U5A DNA as substrate assessed as inhibition of 3'-processing reaction after 2 hrs by PAGE analysis in presence of Mg2+; summary of the method: as §3
[12] = molecular target: T1, Human immunodeficiency virus type 1 integrase; test: Inhibition of HIV-1 GST-tagged integrase-His6-tagged LEDGF complex expressed in Escherichia coli BL21(DE3) using [32P]-labeled U5B/U5A DNA as substrate assessed as inhibition of 3'-processing reaction after 2 hrs by PAGE analysis in presence of Mn2+
Summary of the method: (§6)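 IN/LEDGF complex (IN combined with 50 nM LEDGF) processing 32P-labeled U5B/U5A (3 nM) in buffer A (20 mM HEPES pH 7.2, 7.5 mM MgCl2 or MnCl2, 1 mM DTT) with increasing inhibitor, 37°C, 2 h; products separated by denaturing 20% PAGE and quantified by phosphorimaging.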

[13] = molecular target: T1, Human immunodeficiency virus type 1 integrase; test: Non-competitive inhibition of HIV-1 integrase expressed in Escherichia coli using [32P]-labeled U5B/U5A DNA as substrate after 1 hr by double-reciprocal plot analysis in presence of Mn2+
Summary of the method: (§7)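 Kinetics: IN (100 nM) incubated with 32P-labeled U5B/U5A (2.5–12.5 nM) plus inhibitor (0–39 μM or 0–15 μM, depending on compound) in buffer A (20 mM HEPES pH 7.2, 7.5 mM MgCl2 or MnCl2, 1 mM DTT), 1 h, 37°C. Initial 3'-processing rate vs substrate concentration at varied inhibitor levels plotted double-reciprocally; Km and KI calculated from the fitted inhibition model.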

[14] = molecular target: T1, Human immunodeficiency virus type 1 integrase; test: Inhibition of HIV-1 GST-tagged integrase-His6-tagged LEDGF complex expressed in Escherichia coli BL21(DE3) using [32P]-labeled U5B/U5A DNA as substrate assessed as inhibition of 3'-processing reaction after 2 hrs by PAGE analysis in presence of Mg2+; summary of the method: as §6
[15] = molecular target: T1, Human immunodeficiency virus type 1 integrase; test: Non-competitive inhibition of HIV-1 integrase expressed in Escherichia coli using [32P]-labeled U5B/U5A DNA as substrate after 1 hr by double-reciprocal plot analysis in presence of Mg2+; summary of the method: as §7
[16] = molecular target: Human immunodeficiency virus type 1 integrase (Human immunodeficiency virus 1, UniProt Q7ZJM1, E92Q); test: Inhibition of HIV-1 integrase E92Q mutant expressed in Escherichia coli using [32P]-labeled U5B/U5A DNA as substrate assessed as inhibition of 3'-processing reaction after 2 hrs by PAGE analysis in presence of Mg2+; summary of the method: as §3
[17] = molecular target: Human immunodeficiency virus type 1 integrase (Human immunodeficiency virus 1) (UniProt Q7ZJM1); test: Ratio of IC50 for HIV-1 integrase-mediated 3'-processing reaction in presence of Mg2+ to IC50 for HIV-1 integrase-mediated strand transfer reaction in presence of Mg2+
[18] = molecular target: Human immunodeficiency virus type 1 integrase (Human immunodeficiency virus 1, UniProt Q7ZJM1, E138K); test: Inhibition of HIV-1 integrase E138K mutant expressed in Escherichia coli using [32P]-labeled U5B/U5A DNA as substrate assessed as inhibition of 3'-processing reaction after 2 hrs by PAGE analysis in presence of Mg2+; summary of the method: as §3
[19] = molecular target: T1, Human immunodeficiency virus type 1 integrase; test: Competitive inhibition of HIV-1 integrase expressed in Escherichia coli using [32P]-labeled U5B/U5A DNA as substrate after 1 hr by double-reciprocal plot analysis in presence of Mg2+; summary of the method: as §7

Chain of Human immunodeficiency virus type 1 integrase (Human immunodeficiency virus 1) (Q7ZJM1 as listed by the source): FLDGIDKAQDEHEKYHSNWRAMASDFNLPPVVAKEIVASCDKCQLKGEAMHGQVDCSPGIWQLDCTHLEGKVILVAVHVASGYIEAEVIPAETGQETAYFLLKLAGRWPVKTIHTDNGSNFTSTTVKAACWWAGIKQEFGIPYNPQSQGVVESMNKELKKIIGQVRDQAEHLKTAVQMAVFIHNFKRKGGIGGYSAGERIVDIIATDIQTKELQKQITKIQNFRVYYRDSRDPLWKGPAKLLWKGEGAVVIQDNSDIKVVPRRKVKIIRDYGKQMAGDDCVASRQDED
T1 sequence (Q7ZJM1 whole entry): as the sequence (Q7ZJM1 as listed by the source) above
Chain of Human immunodeficiency virus type 1 integrase (Human immunodeficiency virus 1, UniProt Q7ZJM1, G140S) (Q7ZJM1 entry or part of it G140S): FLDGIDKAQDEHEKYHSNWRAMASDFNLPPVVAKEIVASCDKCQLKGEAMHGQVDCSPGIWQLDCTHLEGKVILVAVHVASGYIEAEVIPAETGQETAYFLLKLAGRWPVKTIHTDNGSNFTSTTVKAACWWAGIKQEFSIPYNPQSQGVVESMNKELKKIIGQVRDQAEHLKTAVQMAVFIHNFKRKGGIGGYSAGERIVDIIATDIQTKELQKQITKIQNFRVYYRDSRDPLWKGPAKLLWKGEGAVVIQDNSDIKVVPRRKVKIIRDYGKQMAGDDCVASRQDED
Chain of Human immunodeficiency virus type 1 integrase (Human immunodeficiency virus 1, UniProt Q7ZJM1, E138K) (Q7ZJM1 entry or part of it E138K): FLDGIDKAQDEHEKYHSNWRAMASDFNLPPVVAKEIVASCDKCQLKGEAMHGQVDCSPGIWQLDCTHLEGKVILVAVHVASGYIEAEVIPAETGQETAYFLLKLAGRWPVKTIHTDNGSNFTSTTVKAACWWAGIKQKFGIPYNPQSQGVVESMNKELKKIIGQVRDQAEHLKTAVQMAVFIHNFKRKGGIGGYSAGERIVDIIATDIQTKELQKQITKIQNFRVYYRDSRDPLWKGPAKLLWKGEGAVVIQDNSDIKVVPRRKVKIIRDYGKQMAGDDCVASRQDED
Chain of Human immunodeficiency virus type 1 integrase (Human immunodeficiency virus 1, UniProt Q7ZJM1, N155H) (Q7ZJM1 entry or part of it N155H): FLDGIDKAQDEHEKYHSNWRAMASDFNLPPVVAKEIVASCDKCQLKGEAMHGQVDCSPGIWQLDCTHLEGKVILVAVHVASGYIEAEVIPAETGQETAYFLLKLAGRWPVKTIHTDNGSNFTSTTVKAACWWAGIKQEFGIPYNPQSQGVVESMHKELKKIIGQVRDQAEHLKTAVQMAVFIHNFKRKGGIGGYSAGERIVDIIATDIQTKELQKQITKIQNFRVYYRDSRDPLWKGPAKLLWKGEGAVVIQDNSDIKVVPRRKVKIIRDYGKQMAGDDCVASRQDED
Chain of Human immunodeficiency virus type 1 integrase (Human immunodeficiency virus 1, UniProt Q7ZJM1, E92Q) (Q7ZJM1 entry or part of it E92Q): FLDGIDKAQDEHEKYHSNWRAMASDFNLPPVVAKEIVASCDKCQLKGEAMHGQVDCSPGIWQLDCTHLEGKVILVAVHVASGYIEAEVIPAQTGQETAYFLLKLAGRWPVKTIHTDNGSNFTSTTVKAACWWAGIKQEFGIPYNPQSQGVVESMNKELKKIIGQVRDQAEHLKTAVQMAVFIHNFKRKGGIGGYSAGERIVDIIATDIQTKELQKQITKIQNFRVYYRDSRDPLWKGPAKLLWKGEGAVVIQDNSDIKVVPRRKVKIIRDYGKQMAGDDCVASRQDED

O=P(O)(O)C(CNCCc1ccccc1)P(=O)(O)O
inhibition [1]: inactive

O=C(O)Cc1ccc(Cl)c(Cl)c1
inhibition [2]: inactive

O=P(O)(O)C(Cc1ccc(Cl)c(Cl)c1)(Cc1ccc(Cl)c(Cl)c1)P(=O)(O)O
IC50 [3]: 16 µM | IC50 [4]: 0.8 µM | IC50 [5]: 100 µM | IC50 [6]: > 500 µM | IC50 [7]: 20 µM | IC50 [8]: 0.8 µM

CCc1cccc[n+]1CC(O)(P(=O)(O)O)P(=O)(O)O
inhibition [9]: inactive

O=P(O)(O)C(O)(Cc1ccccc1)P(=O)(O)O
inhibition [9]: inactive

O=P(O)(O)C(O)(C[n+]1ccc(-c2ccccc2)cc1)P(=O)(O)O
inhibition [9]: inactive

O=P(O)(O)C(O)(CCCCc1ccccc1)P(=O)(O)O
inhibition [9]: inactive

O=P(O)(O)C(O)(CCc1ccccc1)P(=O)(O)O
inhibition [9]: inactive

O=P(O)(O)C(O)(C[n+]1ccccc1)P(=O)(O)O
inhibition [9]: inactive

O=P(O)(O)Cc1ccc(Cl)c(Cl)c1
inhibition [2]: inactive

NC(Cc1ccccc1)(P(=O)(O)O)P(=O)(O)O
inhibition [9]: inactive

NC(C[n+]1ccccc1)(P(=O)(O)O)P(=O)(O)O
inhibition [9]: inactive

O=P(O)(O)C(O)(C[n+]1cccc(O)c1)P(=O)(O)O
inhibition [9]: inactive

NC(Cc1ccc(Cl)c(Cl)c1)(P(=O)(O)O)P(=O)(O)O
IC50 [10]: 7 µM | IC50 [11]: 7 µM | IC50 [12]: 2 µM | IC50 [3]: 3 µM | IC50 [4]: 2 µM | Ki [13]: 1 µM | IC50 [14]: 7 µM | Ki [15]: 2 µM | IC50 [5]: > 256 µM | IC50 [16]: 7 µM | Ratio IC50 [17]: 2 | IC50 [6]: > 500 µM | IC50 [7]: 7 µM | IC50 [8]: 2 µM | IC50 [18]: 7 µM

O=P(O)(O)C(CNc1ccc(I)cc1)P(=O)(O)O
inhibition [1]: inactive

O=P(O)(O)C(O)(Cc1ccc(Cl)c(Cl)c1)P(=O)(O)O
IC50 [10]: 35 µM | IC50 [11]: 35 µM | IC50 [12]: 4.5 µM | IC50 [3]: 45 µM | IC50 [4]: 5 µM | Ki [13]: 4.4 µM | IC50 [14]: > 250 µM | IC50 [5]: 150 µM | IC50 [16]: 35 µM | IC50 [6]: > 500 µM | IC50 [7]: 35 µM | Ki [19]: 38 µM | IC50 [8]: 4 µM | IC50 [18]: 35 µM

O=P(O)(O)C(CNc1ccccc1)P(=O)(O)O
inhibition [1]: inactive

O=P(O)(O)C(Cc1ccc(Cl)c(Cl)c1)P(=O)(O)O
IC50 [12]: 6 µM | IC50 [3]: 30 µM | IC50 [4]: 5 µM | IC50 [14]: > 250 µM | IC50 [5]: 130 µM | IC50 [6]: > 500 µM | IC50 [7]: 30 µM | IC50 [8]: 5 µM

O=P(O)(O)C(O)(Cc1ccc(Cl)cc1)P(=O)(O)O
IC50 [12]: 8 µM | IC50 [3]: 42 µM | IC50 [4]: 5 µM | IC50 [14]: > 250 µM | IC50 [5]: 70 µM | IC50 [6]: > 500 µM | IC50 [7]: 20 µM | IC50 [8]: 6 µM
